# XiGFP reactiv – activators of X-chromosome reactivation in mouse fibroblasts; 360,000 compounds, 0.055% hits; activation, % at 7.58 µM; XiGFP mouse fibroblasts, % GFP-positive cells imaging, 3 d; cells co-treated with 5-aza-dC sensitizer; scaled so ellipticine positive control = 100%;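 active = mean normalized replicate activation at least 10% and every replicate at or above 10%; inconclusive = only one of the two criteria met; inactive = mean below 10% and not all replicates reach 10%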;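 also: 0% = median of on-plate neutral control wells and 100% = ellipticine 6 µM median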
#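 System: SV40-immortalized XiGFP fibroblast cells, line 68-5-11 / Incubation: 3-day compound exposure, then 15 min fixation at room temperature / Compound: single concentration per compound, delivered by pin transfer / Buffer or medium: DMEM plus 5-aza-dC sensitizer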
# S100A4 inh HTS – S100A4-myosin IIA interaction inhibition. AID 652163. 360,000 compounds, 0.14% hits. inhibition, % at 10.7 µM. P26447. S100A4/TAMRA-MyoIIA peptide fluorescence polarization;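 active = mean inhibition of at least 70% across replicates, with every replicate also reaching that level; inconclusive = mean inhibition reaches 70% but some replicates fall short; inactive = mean inhibition below 70%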
# Target sequence (P26447 whole entry, looked up): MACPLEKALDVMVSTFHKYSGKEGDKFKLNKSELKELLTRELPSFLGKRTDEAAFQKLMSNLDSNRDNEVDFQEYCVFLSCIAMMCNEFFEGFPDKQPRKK
#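 assay system = human S100A4 monomer with TAMRA-labelled myosin IIA peptide | also added = labelled myosin peptide probe, 5 nM | incubation = 5 min between mix addition and reading | control set = DMSO and TFP controls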
# E-selectin induc – E-selectin induction on HUVECs; P16581; HUVEC E-selectin immunofluorescence imaging; normalized: neutral wells 0, TNF-alpha wells 100; activation, % at 7.58 µM; 260,000 compounds, 0.37% hits; AID 686992;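 active = mean E-selectin-positive cell signal at least 10% of the positive control, reached in at least 60% of replicates, without over 20% cell loss; inconclusive = no rule given, readout overlaps actives, possibly toxicity-flagged; inactive = the rest, including those meeting only one limit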
#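 Test system: HUVEC | Signal: Immunofluorescence imaging | Read-out: Percent E-selectin-positive cells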
# DENV2 CPE – protects cells from dengue virus 2 cytopathic effect; CPE inhibition, % at 9.99 µM; 350,000 compounds, 1.7% hits; DENV2-infected cells, cytopathic effect rescue, plate reader; AID 651640; in the data active = CPE inhibition above about 20%, passing the limit was not always enough; inconclusive = no clear call, values can overlap the other calls; tested in BHK-21 cells;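 also: 0% = median of neutral control wells and 100% = median of positive control wells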
# * hit, by the source's call; ? = inconclusive; . = no result given; ! = not confirmed by another sample. Rows were chosen to be rich in hits. Some 2% of all compounds tested hit in one or more screens of this group.
SMILES,XiGFP reactiv,S100A4 inh HTS,E-selectin induc,DENV2 CPE
COc1ccc(NC(=O)[C@@H]2CC=C[C@@H]3CCN(Cc4ccc(Cl)c(Cl)c4)C(=O)[C@@H]32)cc1,0,1,0,-5
C[C@H]1CN([C@@H](C)CO)C(=O)c2cccc(NC(=O)Nc3ccc4c(c3)OCO4)c2O[C@H]1CN(C)Cc1ccc2c(c1)OCO2,1,3,1,27*
CCCNC(=O)N1[C@@H]2CNC[C@H]1C2c1ccc(-c2cccc(C#N)c2)cc1 (stereo partly drawn),0,-6,0,21*!
CCNC(=O)[C@@H]1[C@@H](CO)[C@@H]2Cn3c(ccc(-c4ccccc4)c3=O)[C@@H]2N1CC,0,78*,0,-5
C/C=C/c1ccc([C@H]2[C@@H](CO)N(CC3CCCC3)C23CN(S(=O)(=O)CC)C3)cc1,0,24,0,23*
CCOC(=O)c1cc2c(=O)n3ccccc3nc2n(CCOC)c1=NC(=O)c1c(-c2c(F)cccc2Cl)noc1C,0,-1,2,6
CO[C@H]1CN(C)C(=O)c2ccc(NC(=O)Nc3ccccc3)cc2OC[C@@H](C)NC[C@@H]1C,0,-3,0,-5
CO[C@H]1CN(C)C(=O)c2cc(NS(=O)(=O)c3cccc(F)c3)ccc2OC[C@@H](C)N(Cc2cc(F)ccc2F)C[C@@H]1C,0,0,0,22*
COc1ccc(CC(=O)OCC(=O)c2c(N)n(C)c(=O)n(C)c2=O)cc1OC,0,-2,.,17
C[C@@H]1CCCCO[C@@H](CN(C)CC2CC2)[C@H](C)CN([C@H](C)CO)C(=O)c2cc(NC(=O)CCCN(C)C)ccc2O1,0,-2,0,43*
CC(=O)NC[C@H]1[C@@H](c2ccc(C3=CCCCC3)cc2)[C@@H](CO)N1C(=O)NC(C)C,0,.,0,55*
CC(=O)c1sc(NCc2ccc(C)cc2)nc1C,0,8,0,-6
COc1ccccc1CCNS(=O)(=O)CCNC(=O)c1ccc2c(c1)OCO2,0,-1,3,40*
COc1cccc(N2CCN(CC(=O)Nc3ccccc3C(=O)NCCc3ccccc3)CC2)c1,0,2,.,-8
C/C(=N/O)c1cccc(N2Cc3ccccc3C2)c1,0,-3,0,-7
Cc1cc(N(C)C(=O)c2ccc3c(c2)S(=O)(=O)c2cc(Cl)ccc2C3=O)c(C(F)(F)F)o1,0,0,0,49*
Cc1ccc(C(=O)NNC(=O)CSc2nnc(CNc3ccc(F)cc3)n2C)cc1,0,3,236*,17
C[C@@H]1CCCCO[C@H](CN(C)Cc2ccc(C(=O)O)cc2)[C@H](C)CN([C@@H](C)CO)C(=O)c2cc(NC(=O)Nc3ccc(C(F)(F)F)cc3)ccc2O1,0,32,0,41*!
C[C@@H]1CN([C@H](C)CO)C(=O)c2cc(NS(=O)(=O)c3cn(C)cn3)ccc2O[C@H]1CN(C)C(=O)Nc1ccc2c(c1)OCO2,0,-36,255*,3
N#CC1(NC(=O)CSc2ccccn2)CCCCC1,0,-8,1,111*
C[C@@H]1CN([C@H](C)CO)C(=O)c2cc(NS(=O)(=O)c3ccc(Cl)cc3)ccc2O[C@@H](C)CCCCO[C@@H]1CN(C)C(=O)CCCN(C)C,0,-13,0,22*
CC1=CCC2C(=O)N(c3ccc(S(N)(=O)=O)cc3)C(=O)C2C1 (stereo not drawn),0,-7,4,1
COc1ccc(NC(=O)C(OC(=O)c2cnc(C)cn2)c2ccccc2)cc1Cl (stereo not drawn),0,-1,.,75*
O=[N+]([O-])c1ccc(COc2ccccc2CN2CCCC2)cc1,0,-1,0,2
O=C(c1cccnc1)C1Cc2ccccc2C1=O (stereo not drawn),0,-2,-1,49*
SMILES,XiGFP reactiv,S100A4 inh HTS,E-selectin induc,DENV2 CPE
COc1ccc(-c2nn(CCC#N)cc2C(=O)Nc2cccc(C(=O)O)c2)cc1OC,0,6,.,4
CCCN1CCC(=O)N(CCOc2ccccc2)CC1,0,3,0,-6
CCOC(=O)[C@H]1[C@H]2COc3cc(OC)ccc3[C@@H]2N2C(=O)CN(C)C(=O)[C@@]12C,0,1,0,1
C[C@@H]1CN([C@@H](C)CO)S(=O)(=O)c2ccc(-c3ccncc3)cc2O[C@H]1CN(C)C(=O)CC1CC1,1,-1,0,85*
O=C(CN1C(=O)/C(=C\c2ccccc2Cl)Sc2ccccc21)NCCCN1CCOCC1,0,0,.,-5
O=C1CCN(Cc2ccccc2)CCN1[C@H](COc1ccccc1)Cc1ccccc1,0,1,0,-2
CC(C)C(C(=O)NC1CCCC1)N1CCN(c2ncccc2C#N)CC1 (stereo not drawn),0,-3,0,3
CC1(C)CC(NC(=O)COc2ccc(Br)cc2Cl)CC(C)(C)N1,0,-1,0,11
O=C(NCc1ccccc1)[C@@H]1[C@@H](CO)[C@@H]2Cn3c(cccc3=O)[C@H]1N2Cc1ccccn1,0,9,0,40*
COc1ccc(C(=O)c2sc3nc(C)cc(-c4cccs4)c3c2N)cc1OC,25*,-8,.,-8
CCOC(=O)C1=CN(Cc2ccco2)S(=O)(=O)NC1c1cccc(OC)c1 (stereo not drawn),0,-3,.,14
CC(C)OCCCn1c(=O)c2ccccc2n2c(CCC(=O)NCc3ccccn3)nnc12,0,0,.,-2
Cc1cc(=O)[nH]c(N/N=C/c2c(F)c(F)c(F)c(F)c2F)n1,0,-3,0,2
O=S(=O)(NCc1ccccc1)c1ccc(Cl)cc1,.,.,-1,.
O=C1COC(c2ccccc2)=CN1Cc1ccccc1,0,-3,0,-19
CCCNC(=O)N1C[C@@H](C)[C@H](OC)CN(C)C(=O)c2cc(NS(=O)(=O)CC(F)(F)F)ccc2OC[C@@H]1C,0,1,0,60*
Cc1ccc(S(=O)(=O)Nc2ccc3c(c2)C(=O)N([C@@H](C)CO)C[C@@H](C)[C@H](CN(C)C(=O)Nc2ccc(C(F)(F)F)cc2)OCCCC[C@@H](C)O3)cc1,0,0,0,?
CC(=O)N(C)C[C@@H]1Oc2cc(C#Cc3ccccn3)ccc2S(=O)(=O)N([C@H](C)CO)C[C@@H]1C,0,10,70*,-3
Cc1cccc(OCC(O)Cn2ccnc2C)c1 (stereo not drawn),0,0,.,-2
COc1ccccc1CN1CC[C@H]2[C@H](CO)Nc3ccc(-c4cccc(F)c4)cc3[C@H]21,0,.,0,-27
Nc1ccn([C@@H]2O[C@H](C(=O)NCc3ccc4c(c3)OCO4)[C@@H](O)[C@H]2O)c(=O)n1,0,1,0,-3
CC(C)(C)c1cc(CCC(=O)NCc2ccccn2)cc(C(C)(C)C)c1O,0,11,100*,3
Cc1ccc2c3c(cccc13)-c1ccccc1C2=O,0,-10,.,-3
Cc1ccc(NCc2nnc(SCC(=O)Nc3nnc(C)s3)n2C)cc1,0,-8,0,-2
O=C(Nc1ccc(F)cc1)N1C[C@H]2[C@@H](c3ccccc31)[C@@H](CO)N2Cc1ccccc1,0,39,0,12

# Compound activity deposited in PubChem by Broad Institute.
